Assay [1] concerns Macrophage. Nature of the assay: Induction of TNFalpha release in C57BL/6J mouse macrophages harboring TLR6 int/int mutant at 50 uM after 4 hrs by ELISA. It counts as functional, cell-based. In short, it runs like this: (§1)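 Macrophages taken from mice carrying disabling germline mutations or knockouts in TLR or signaling-pathway genes. Exposed to compound at 50 µM; TNF-α released into the medium measured by ELISA. Results representative of two independent experiments; error bars SEM.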
A general note: An ELISA detects its analyte on a solid surface through an enzyme-linked reagent.

In assay [2] the test system is Macrophage. Nature of the assay: Induction of TNFalpha release in C57BL/6J mouse macrophages harboring TLR2 ingd/ingd mutant at 50 uM after 4 hrs by ELISA. It counts as functional, cell-based. An outline of the steps:
as §1

The species named for assay [3] is Mus musculus. Kind of assay: Agonist activity at TLR4 lps3/lps3 mutant in C57BL/6J mouse macrophages assessed as stimulated release of TNFalpha after 4 hrs by ELISA. An outline of the steps:
as §1

Assay [4] deals with T1, Toll-like receptor 4 (Mus musculus) (UniProt Q9QUK6).
T1 sequence (whole entry): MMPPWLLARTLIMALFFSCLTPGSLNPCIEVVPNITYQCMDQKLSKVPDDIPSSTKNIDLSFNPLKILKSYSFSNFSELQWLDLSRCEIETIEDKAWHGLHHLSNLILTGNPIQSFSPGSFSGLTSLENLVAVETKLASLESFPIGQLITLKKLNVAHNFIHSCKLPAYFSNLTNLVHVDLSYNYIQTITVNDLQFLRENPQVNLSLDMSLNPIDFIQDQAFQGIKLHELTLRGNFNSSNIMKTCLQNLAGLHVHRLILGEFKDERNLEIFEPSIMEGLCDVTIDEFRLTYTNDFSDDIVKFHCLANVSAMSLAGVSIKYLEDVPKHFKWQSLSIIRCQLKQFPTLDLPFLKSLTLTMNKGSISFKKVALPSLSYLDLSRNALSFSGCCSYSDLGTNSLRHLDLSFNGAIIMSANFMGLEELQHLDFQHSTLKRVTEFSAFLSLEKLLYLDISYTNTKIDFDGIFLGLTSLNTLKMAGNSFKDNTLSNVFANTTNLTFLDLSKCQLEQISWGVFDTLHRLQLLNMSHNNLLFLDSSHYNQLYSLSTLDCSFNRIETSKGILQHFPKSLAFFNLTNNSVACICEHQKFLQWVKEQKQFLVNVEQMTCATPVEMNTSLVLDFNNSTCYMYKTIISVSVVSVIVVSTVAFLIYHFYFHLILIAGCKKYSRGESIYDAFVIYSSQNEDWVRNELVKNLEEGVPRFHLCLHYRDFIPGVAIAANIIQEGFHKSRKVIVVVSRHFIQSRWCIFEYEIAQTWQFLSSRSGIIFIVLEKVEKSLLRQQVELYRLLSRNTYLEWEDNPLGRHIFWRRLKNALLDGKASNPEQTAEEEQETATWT
Nature of the assay: Agonist activity at TLR4 receptor in C57BL/6J mouse macrophages harboring Ikbkg panr2/Y mutant assessed as induction of TNFalpha release at 50 uM after 4 hrs by ELISA. An outline of the steps: as §1

The subject of assay [5] is Macrophage. Kind of assay: Induction of TNFalpha release in C57BL/6J mouse macrophages harboring CD14 hdl/hdl mutant at 50 uM after 4 hrs by ELISA. It counts as functional, cell-based. In short, it runs like this:
as §1

For assay [6], the system named is Macrophage. Nature of the assay: Induction of TNFalpha release in TLR3 deficient C57BL/6J mouse macrophages at 50 uM after 4 hrs by ELISA. Format: functional, cell-based. An outline of the steps:
as §1

Assay [7] concerns the target T1, Toll-like receptor 4 (Mus musculus). Kind of assay: Agonist activity at TLR4 receptor in C57BL/6J mouse macrophages harboring Ticam1 Lps2/Lps2 mutant assessed as induction of TNFalpha release at 50 uM after 4 hrs by ELISA. In short, it runs like this: as §1
Assay [8] has as its system Mus musculus. Kind of assay: Adjuvant activity in C57BL/6J mouse assessed as increase in OVA-specific IgG2b levels at 250 mg/kg, im after 21 days by ELISA. It counts as functional, organism-based. An outline of the steps:
(§2)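 C57BL/6 mice, 4 per group, immunized i.m. with 100 µg ovalbumin (endotoxin <1 EU/mg) plus compound in propylene glycol vehicle, or vehicle alone. OVA-specific IgG subclasses in serum titrated by ELISA at day 21. Mean ± SEM.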

In assay [9] the target is T1, Toll-like receptor 4 (Mus musculus). Nature of the assay: Agonist activity at TLR4 receptor in LY96 deficient C57BL/6J mouse macrophages assessed as induction of TNFalpha release at 50 uM after 4 hrs by ELISA. In short, it runs like this:
as §1

For assay [10] the target is unchanged. Nature of the assay: Agonist activity at TLR4 receptor in C57BL/6J mouse macrophages harboring MYD88 poc/poc mutant assessed as induction of TNFalpha release at 50 uM after 4 hrs by ELISA. An outline of the steps: as §1
Assay [11] deals with Macrophage. Nature of the assay: Induction of TNFalpha release in C57BL/6J mouse macrophages harboring TLR9 CpG3/CpG3 mutant at 50 uM after 4 hrs by ELISA. Format: functional, cell-based. In short, it runs like this:
as §1

The target in assay [12] is T1, Toll-like receptor 4 (Mus musculus). Nature of the assay: Agonist activity at TLR4 receptor in C57BL/6J mouse macrophages harboring Irak4 otiose/otiose mutant assessed as induction of TNFalpha release at 50 uM after 4 hrs by ELISA. An outline of the steps:
as §1

Assay [13] deals with Mus musculus. Kind of assay: Adjuvant activity in C57BL/6J mouse assessed as increase in OVA-specific IgG3 levels at 250 mg/kg, im after 21 days by ELISA. Format: functional, organism-based. In short, it runs like this:
as §2

For assay [14], the system named is Mus musculus. Kind of assay: Adjuvant activity in C57BL/6J mouse assessed as increase in OVA-specific IgG1 levels up to 250 mg/kg, im after 21 days by ELISA. Format: functional, organism-based. In short, it runs like this:
as §2

The test system of assay [15] is Mus musculus. Kind of assay: Adjuvant activity in C57BL/6J mouse assessed as increase in OVA-specific IgG2a levels at 250 mg/kg, im after 21 days by ELISA. Format: functional, organism-based. In short, it runs like this:
as §2

Assay [16] relates to Macrophage. Kind of assay: Induction of TNFalpha release in C57BL/6J mouse macrophages harboring TLR7 rsq1/rsq1 mutant at 50 uM after 4 hrs by ELISA. It counts as functional, cell-based. An outline of the steps:
as §1

The target in another assay is T2, Toll-like receptor 4 (Mus musculus, UniProt Q9QUK6).
T2 sequence (Q9QUK6 whole entry): T1 sequence (whole entry)
Nature of the assay: (§3) Agonist activity at TLR4 in C57BL/6J mouse macrophages assessed as stimulation of TNFalpha release after 4 hrs by ELISA. An outline of the steps: (§4)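 Peritoneal macrophages from wild-type C57BL/6J mice, collected by PBS lavage and cultured in DMEM/10% FBS at 37 °C, 5% CO2. Seeded at 1 × 10^5 cells/well and treated 4 h with compound in DMSO (0.5% final) beside ultra-pure LPS and DMSO controls. Supernatant TNF-α measured by ELISA; mean of triplicates.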

Assay [17] concerns the target T1, Toll-like receptor 4 (Mus musculus). The assay is described as §3. An outline of the steps:
as §4

The target is the same in assay [18]. Nature of the assay: Agonist activity at TLR4 in C57BL/6J mouse macrophages assessed as stimulation of TNFalpha release at 50 uM after 4 hrs by ELISA. An outline of the steps: as §4

Activity calls are given as the source filed them. Unless noted, the rule behind the calls is not given here.

Turning to `CC(C)(C)OC(=O)[C@H](CCc1ccccc1)NC(=O)c1ccc(N)c(CCc2ccc(O)cc2)c1`, the result with Macrophage [1], with Macrophage [2], in the assay with Macrophage [5], in the assay with Macrophage [6], with Mus musculus [8] and with Macrophage [11] was Active. In addition, the outcome in the assay with Mus musculus [13], in the assay on Mus musculus [15] and with Macrophage [16] was Active. Further, the outcome (in the assay listed under Mus musculus [3]; in assay [4]; in assay [7]; in [9]; in assay [10]; in assay [12]) was inactive. Also, the Activity result (in the assay with Mus musculus [14]; in [17]) was “Dose-dependent effect” throughout. Besides, the concentration for a half-maximal effect (EC50) on Toll-like receptor 4 came to 18.5 µM.

Turning to `CC(C)(C)OC(=O)[C@H](CCc1ccccc1)NC(=O)c1ccc(N)c(OCCc2ccc(O)cc2)c1`, the EC50 on Toll-like receptor 4 worked out at 20.7 µM. In addition, the Activity result in assay [17] was “Dose-dependent effect”.

For `CC(C)(C)OC(=O)[C@H](CCC1CCCCC1)NC(=O)c1ccc(N)c(CCc2ccc(O)cc2)c1`, the result in assay [18] was Active. The EC50 at Toll-like receptor 4 was determined as 29.5 µM.

Broadly, the EC50 is the concentration needed to bring the measured effect to its halfway point.

The values are drawn from ChEMBL document CHEMBL3817776, “Discovery and Structure-Activity Relationships of the Neoseptins: A New Class of Toll-like Receptor-4 (TLR4) Agonists” (J Med Chem, 2016).
